ChEMBL document CHEMBL1155224, “Discovery of new inhibitors of resistant Streptococcus pneumoniae penicillin binding protein (PBP) 2x by structure-based virtual screening” (J Med Chem, 2009)
Positions count from the first letter of the chain named. In brackets after ≈: the same amount, converted by molar mass. Activity calls are given as the source filed them. The calls are words filed in the database; no cut-off is given here.

How the values were obtained:
[1] = target: T1, Penicillin-binding protein 2X (Streptococcus pneumoniae R6) (UniProt P59676); assay: (§1) Inhibition of penicillin-sensitive Streptococcus pneumoniae R6 PBP2X preincubated for 1 hr before addition of substrate (R)-[2-(benzoylamino)propionylsulfanyl]acetic acid
T1 sequence (whole entry): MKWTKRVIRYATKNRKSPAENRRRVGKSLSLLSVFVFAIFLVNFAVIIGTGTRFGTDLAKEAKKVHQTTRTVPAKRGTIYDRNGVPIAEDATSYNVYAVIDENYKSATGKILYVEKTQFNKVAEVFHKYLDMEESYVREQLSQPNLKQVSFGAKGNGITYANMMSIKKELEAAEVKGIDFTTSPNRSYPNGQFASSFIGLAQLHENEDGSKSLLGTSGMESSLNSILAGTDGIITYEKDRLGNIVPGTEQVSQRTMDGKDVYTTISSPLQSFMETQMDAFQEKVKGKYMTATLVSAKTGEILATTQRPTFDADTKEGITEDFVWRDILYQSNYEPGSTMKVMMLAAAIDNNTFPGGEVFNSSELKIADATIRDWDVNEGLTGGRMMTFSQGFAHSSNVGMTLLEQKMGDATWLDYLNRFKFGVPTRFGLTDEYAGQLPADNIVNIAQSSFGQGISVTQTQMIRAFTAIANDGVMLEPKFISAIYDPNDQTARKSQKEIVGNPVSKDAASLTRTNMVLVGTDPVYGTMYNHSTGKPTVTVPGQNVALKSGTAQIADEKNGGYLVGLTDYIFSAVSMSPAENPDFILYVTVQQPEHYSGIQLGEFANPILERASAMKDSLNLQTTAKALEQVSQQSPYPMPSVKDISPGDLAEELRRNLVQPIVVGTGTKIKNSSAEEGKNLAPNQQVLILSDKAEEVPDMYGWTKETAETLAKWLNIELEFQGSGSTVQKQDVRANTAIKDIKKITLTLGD
In short: (§2)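 Compounds taken from 100 mM DMF stocks (1% DMF final) and preincubated with 0.09 μM R6-PBP2x in 10 mM sodium phosphate pH 7.0 with 0.01 mg/mL BSA, 60 min, 25 °C. Spontaneous hydrolysis without enzyme measured. Triplicates. IC50 fitted from residual activity versus decreasing inhibitor concentration, with 0.01% Triton X-100.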

[2] = target: T2, Penicillin-binding protein 2x (Streptococcus pneumoniae serotype 4 (strain ATCC BAA-334 / TIGR4)) (UniProt P14677); assay: (§3) Inhibition of penicillin-resistant Streptococcus pneumoniae 5204 PBP2X preincubated for 4 hrs before addition of substrate (R)-[2-(benzoylamino)propionylsulfanyl]acetic acid
T2 sequence (whole entry): T1 sequence (whole entry) with M385T
In short: (§4)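 0.6 μM 5204-PBP2x preincubated 4 h at 25 °C with inhibitor in 10 mM sodium phosphate pH 7.0, 70 mM D-alanine, 0.01 mg/mL BSA, 1% DMF, 0.01% Triton X-100. Assays were run in triplicate, and IC50 was fitted from residual activity versus decreasing inhibitor concentrations.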

[3] = test system: Streptococcus pneumoniae; assay: Antibacterial activity against penicillin-resistant Streptococcus pneumoniae 5259; type: functional
[4] = test system: Streptococcus pneumoniae; assay: Antibacterial activity against penicillin-resistant Streptococcus pneumoniae SP328; type: functional
[5] = target: T3, Penicillin-binding protein 2X (Streptococcus pneumoniae R6, UniProt P59676); assay: as §1; in short: as §2
T3 sequence (P59676 whole entry): T1 sequence (whole entry)

[6] = target: Penicillin-binding protein 2x (Streptococcus pneumoniae serotype 4 (strain ATCC BAA-334 / TIGR4), UniProt P14677); assay: as §3; in short: as §4
Penicillin-binding protein 2x, sequence (P14677 whole entry, looked up): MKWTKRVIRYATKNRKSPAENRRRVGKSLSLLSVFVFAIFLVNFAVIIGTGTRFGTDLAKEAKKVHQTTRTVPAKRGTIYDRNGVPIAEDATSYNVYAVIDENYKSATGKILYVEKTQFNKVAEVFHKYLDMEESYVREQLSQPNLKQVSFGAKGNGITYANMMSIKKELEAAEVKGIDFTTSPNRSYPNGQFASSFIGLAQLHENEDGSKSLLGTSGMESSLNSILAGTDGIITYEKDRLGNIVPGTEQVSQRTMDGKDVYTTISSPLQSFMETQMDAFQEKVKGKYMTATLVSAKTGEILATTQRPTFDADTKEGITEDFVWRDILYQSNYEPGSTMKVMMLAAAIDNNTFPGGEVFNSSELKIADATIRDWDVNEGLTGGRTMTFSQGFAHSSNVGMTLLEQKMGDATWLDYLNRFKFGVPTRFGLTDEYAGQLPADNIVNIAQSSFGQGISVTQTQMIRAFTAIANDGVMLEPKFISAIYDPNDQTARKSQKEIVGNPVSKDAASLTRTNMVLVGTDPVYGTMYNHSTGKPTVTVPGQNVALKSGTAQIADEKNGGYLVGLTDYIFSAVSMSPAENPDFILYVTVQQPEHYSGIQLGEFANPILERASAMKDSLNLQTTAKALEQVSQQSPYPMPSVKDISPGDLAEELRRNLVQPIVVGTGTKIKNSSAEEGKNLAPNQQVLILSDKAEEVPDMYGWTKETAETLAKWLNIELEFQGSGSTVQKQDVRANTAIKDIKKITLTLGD

[7] = Inhibition of Streptococcus pneumoniae PBP1B after 60 mins by SDS-PAGE
In short: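 Test compounds incubated with 0.7 μM PBP1b in 10 mM sodium phosphate pH 7.0 for 60 min at 30 °C. Remaining active enzyme counter-labeled with 10 μM fluorescein-labeled ampicillin for 20 min. Reaction stopped, proteins separated by SDS-PAGE and read by fluorescence imaging with background subtracted.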

[8] = target: T2, Penicillin-binding protein 2x (Streptococcus pneumoniae serotype 4 (strain ATCC BAA-334 / TIGR4)); assay: Inhibition of penicillin-resistant Streptococcus pneumoniae 5204 PBP2X assessed as residual activity at 100 uM preincubated for 1 hr before addition of substrate (R)-[2-(benzoylamino)propionylsulfanyl]acetic acid
[9] = target: T2, Penicillin-binding protein 2x (Streptococcus pneumoniae serotype 4 (strain ATCC BAA-334 / TIGR4)); assay: Inhibition of penicillin-resistant Streptococcus pneumoniae 5204 PBP2X; in short: as §4
[10] = target: T2, Penicillin-binding protein 2x (Streptococcus pneumoniae serotype 4 (strain ATCC BAA-334 / TIGR4)); assay: Inhibition of penicillin-resistant Streptococcus pneumoniae 5204 PBP2X assessed as residual activity at 200 uM preincubated for 1 hr before addition of substrate (R)-[2-(benzoylamino)propionylsulfanyl]acetic acid

SMILES | Activity [1] | Activity [2] | also measured
CC1(C)S[C@@H]2[C@H](NC(=O)Cc3ccccc3)C(=O)N2[C@H]1C(=O)O [PENICILLIN G] | Active | Active | MIC [3]: 0.19 µg/mL (≈ 0.568 µM); MIC [4]: 4 µg/mL (≈ 12 µM)
O=C(Nc1cccc(C(F)(F)F)c1)Nc1c(Oc2ccc(Cl)c(Cl)c2)ccc(Cl)c1S(=O)(=O)O | – | – | IC50 [5]: 255 µM; IC50 [6]: 72 µM; IC50 ([7]; read-out: IC50): 88 µM; Activity [8]: 50%; Activity [9]: Active
Cc1ccc(Nc2nnc(CSc3ccc(Cl)cc3)s2)c(S(=O)(=O)O)c1 | – | – | IC50 [5]: > 1000 µM; IC50 [6]: 219 µM; IC50 [7]: Not Active; Activity [10]: 54%; Activity [9]: Active
Cc1cc(Cl)ccc1NC(=O)Nc1c(Oc2ccc(Cl)cc2)ccc(Cl)c1S(=O)(=O)O | – | – | IC50 [5]: 336 µM; IC50 [6]: 71 µM; IC50 ([7]; read-out: IC50): 259 µM; Activity [8]: 50%; Activity [9]: Active
CC1(C)S[C@@H]2[C@H](NC(=O)[C@H](N)c3ccc(O)cc3)C(=O)N2[C@H]1C(=O)O | Active | Active | –
C[C@H]1NCc2cc(-c3ccc4c(=O)c(C(=O)O)cn(C5CC5)c4c3OC(F)F)ccc21 | Active | Active | –
CCO/N=C(\C(=O)N[C@@H]1C(=O)N2C(C(=O)[O-])=C(C[n+]3cccc4c3ncn4CCCNC)CS[C@H]12)c1nsc(N)n1 | Active | Active | –
CC(=O)C[n+]1ccc(SCC2=C(C(=O)[O-])N3C(=O)[C@@H](NC(=O)/C(=N/OC4CCCC4)c4csc(N)n4)[C@H]3SC2)cc1 | Active | Active | –
CCC1C(=O)N2CC1CC(OC)=C2C(=O)O (centres undefined) | Active | Active | –
CC/C=C(\C(=O)N[C@@H]1C(=O)N2C(C(=O)O)=C(COC(N)=O)CS[C@H]12)c1csc(N)n1 | Active | Active | –
Nc1cc(SCSC2=C(C(=O)O)N3C(=O)[C@@H](NC(=O)/C(=N/O)c4nc(N)sc4Cl)[C@H]3SC2)nc(N)n1 | Active | Active | –
CC=CC1=C(C(=O)O)N2C(=O)[C@@H](NC(=O)[C@H](N)c3ccc(O)cc3)[C@H]2SC1 | Active | Active | –
CO/N=C(\C(=O)N[C@@H]1C(=O)N2C(C(=O)O)=C(CSc3nc(=O)c(O)nn3C)CS[C@H]12)c1csc(N)n1 | Active | Active | –
COc1c(N2CCNC(C)C2)c(F)cc2c(=O)c(C(=O)O)cn(C3CC3)c12 (centres undefined) | Active | Active | –
CC(=O)OCC1=C(C(=O)O)N2C(=O)[C@@H](NC(=O)Cc3cccs3)[C@H]2SC1 | Active | Active | –
CO/N=C(\C(=O)N[C@@H]1C(=O)N2C(C(=O)OCOC(=O)C(C)(C)C)=C(/C=C\c3scnc3C)CS[C@H]12)c1csc(N)n1 | Active | Active | –
O=C(O)c1cc(-c2ccc(/C=C3\S/C(=N\c4ccccc4)N(c4ccccc4)C3=O)o2)ccc1Cl | inactive | inactive | –
CCn1c2ccccc2c2cc(/C=C3\S/C(=N\C(Cc4ccccc4)C(=O)O)N(c4ccccc4)C3=O)ccc21 (centres undefined) | inactive | inactive | –
N[C@@H](C(=O)N[C@@H]1C(=O)N2C(C(=O)O)=C(Cl)CS[C@H]12)c1ccccc1 | Active | Active | –
